Source: PubChem BioAssay
Sampled rows, rich in hits. Any-hit rate of the full collection: about 2%.
ARFGAP1 inh: rat ARFGAP1 inhibition; Q62848; Arfgap1-stimulated ARF1 GTP hydrolysis, GDP FP detection; inhibition, % at 16.5 µM; hit rate 0.26% among 360,000; AID 651572;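 active = inhibition above a per-plate limit, mean inhibition of low control wells plus 3 SD, cut at about 25% in these data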;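 note: 0% = DMSO wells with enzyme and 100% = wells lacking Arfgap1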
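System: truncated rat Arfgap1 GAP domain / Benchmarks: high control wells lacking Arfgap1, low control full reaction with DMSO / Times: compound-enzyme preincubation 20 min, reaction 120 min, detection 60 min, 25 °C / Repeats: one replicate per compound / Also added: human ARF1(Δ1-17)-GTP substrate / Measured by: Tracer-displacement fluorescence polarization with EDTA stop, 620/688 nm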
ASAP1 inh: blocks human ASAP1-stimulated Arf1 GTP hydrolysis. Q9ULH1. GDP FP detection. inhibition, % at 16.5 µM. hit rate 0.19% among 360,000. AID 624377; in the data active = inhibition above about 25%;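 note: 0% = vehicle with enzyme and substrate and 100% = no enzyme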
TCR CD3 inh: human TCR-CD3 binding inhibition. TAMRA-labeled TCR probe fluorescence, biochemical. inhibition, % at 9.4 µM. hit rate 0.37% among 360,000. AID 651800; in the data active = inhibition above about 19%;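 note: recombinant mutant TCR 2C K166C tagged with TAMRA read by polarization; 0% = receptor in buffer alone and 100% = receptor with positive control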
UHRF1 binding: human UHRF1 methylated DNA binding inhibitors; UHRF1 binding to methylated oligo, TR-FRET; inhibition, % at 4.4 µM; Q96T88; hit rate 0.75% among 370,000; AID 687016;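 note: UHRF1 SRA domain binding a hemimethylated CpG hairpin DNA probe; 0% = median of test compound wells and 100% = reference inhibitor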
Target sequence (Q96T88 whole entry, looked up, the tested form may be a part): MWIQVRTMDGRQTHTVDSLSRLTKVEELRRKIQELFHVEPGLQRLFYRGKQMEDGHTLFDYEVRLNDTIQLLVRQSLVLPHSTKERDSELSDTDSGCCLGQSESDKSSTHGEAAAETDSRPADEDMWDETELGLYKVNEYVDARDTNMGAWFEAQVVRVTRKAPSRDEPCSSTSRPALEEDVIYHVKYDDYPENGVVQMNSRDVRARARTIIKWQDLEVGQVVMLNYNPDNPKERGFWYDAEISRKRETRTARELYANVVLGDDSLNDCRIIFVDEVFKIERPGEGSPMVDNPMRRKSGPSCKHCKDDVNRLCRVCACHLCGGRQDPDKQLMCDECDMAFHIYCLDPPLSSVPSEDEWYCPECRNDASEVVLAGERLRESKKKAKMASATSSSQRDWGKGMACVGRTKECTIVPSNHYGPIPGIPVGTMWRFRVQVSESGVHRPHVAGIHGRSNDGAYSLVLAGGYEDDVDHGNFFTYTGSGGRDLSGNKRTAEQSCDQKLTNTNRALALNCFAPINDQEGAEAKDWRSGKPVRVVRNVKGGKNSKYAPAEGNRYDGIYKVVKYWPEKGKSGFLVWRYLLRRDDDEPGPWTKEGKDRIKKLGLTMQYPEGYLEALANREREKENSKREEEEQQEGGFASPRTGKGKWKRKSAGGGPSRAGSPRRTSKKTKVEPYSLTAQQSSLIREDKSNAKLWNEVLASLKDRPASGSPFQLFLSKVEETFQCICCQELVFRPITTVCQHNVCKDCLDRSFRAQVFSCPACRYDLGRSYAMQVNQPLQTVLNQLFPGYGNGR
LEDGF integ inh: blocks HIV-1 LEDGF/p75-dependent DNA integration. TR-FRET IN-LEDGF/p75 DNA integration, Eu/Cy5. inhibition, % at 3.7 µM. hit rate 0.64% among 370,000;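 active = inhibition above the screen-wide mean plus 3 SD, cut at about 13% in these data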;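 note: signal is the Cy5 over europium emission ratio at 671 and 618 nm; 0% = plate median of compound wells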
MBD2 DNA inh: blocks human MBD2 binding to methylated DNA. Q9UBB5. TR-FRET, MBD2 binding to methylated oligonucleotide. inhibition, % at 4.4 µM. hit rate 0.31% among 370,000; in the data active = inhibition above about 13%
UHRF1 ctr MBD2: inhibits human UHRF1 binding to methylated oligonucleotide, MBD2 counter-screen; shares compounds with MBD2 DNA inh; TR-FRET; inhibition, % at 4.4 µM; hit rate 25% among 1,000; AID 720530;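 note: UHRF1 SRA domain binding a labeled hemimethylated CpG hairpin DNA; 0% = vehicle only and 100% = reference inhibitor with vehicle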
MBD2 DBD conf: confirmation of human MBD2-DBD methylated oligonucleotide binding inhibitors; shares compounds with MBD2 DNA inh; TR-FRET MBD2-DBD binding to methylated oligonucleotide; inhibition, % at 4.4 µM; hit rate 26% among 1,000; AID 720531; in the data active = inhibition above about 14%
Numbers without * were called inactive; / = no result shown. Cut-off read from the data, not from the text of the source, unless noted: active = inhibition above about 21%; inactive = the rest.

SMILES	ARFGAP1 inh	ASAP1 inh	TCR CD3 inh	UHRF1 binding	LEDGF integ inh	MBD2 DNA inh	UHRF1 ctr MBD2	MBD2 DBD conf
COc1ccccc1NS(=O)(=O)/C=C/c1ccccc1	1.7	-5.1	1.7	4.1	-3.4	13.8*	5.8	3.8
O=C(CNC(=O)c1ccccc1)OCN1C(=O)c2ccccc2C1=O	4.2	2.1	-1.4	2.4	-0.5	14.5*	7.6	4.4
CC(=O)c1cccc(N(C(=O)CNC(=O)c2cccs2)C(C(=O)NCC2CCCO2)c2ccccc2)c1 (stereo not given)	0.9	3.0	-8.5	5.0	7.5	8.6	/	/
Cc1ccccc1Oc1ccc2c(c1)[C@@H]1C[C@H](N(C)C(=O)c3cccnc3)[C@H]([C@H](C)O)C(=O)N1CC2	6.1	-10.5	-1.0	-1.6	-5.3	2.6	/	/
CCN(C(=O)COC(=O)/C=C/c1cccc(Br)c1)C1CCS(=O)(=O)C1 (stereo not given)	18.5	9.2	-0.8	28.4*	-0.4	15.9*	7.4	0.0
NC(=O)NC(=O)COC(=O)[C@H](Cc1ccccc1)NC(=O)c1cccs1	5.8	16.6	3.5	2.1	4.8	0.3	/	/
C[N+](=O)C1C(=O)Nc2ccccc21 (stereo not given)	-7.7	-4.3	-9.4	-3.2	-1.4	100.6*	2.9	-3.2
Cc1nccn1-c1ccc(C=O)cc1	-7.5	-7.4	2.2	2.5	2.0	40.5*	-0.3	3.2
CCOC(=O)C(Cc1ccc(NC(C)=O)cc1)N1C(=O)c2ccccc2C1=O (stereo not given)	8.2	-8.3	-8.8	20.1	2.1	17.2*	1.9	-0.6
C=C(C)Cn1c(COc2ccccc2)nnc1SCC(=O)O	1.8	-11.7	1.2	-0.2	1.8	15.3*	4.1	2.9
Nc1ccccc1SCC(=O)Nc1ccc2c(c1)OCO2	6.7	-0.1	-1.5	0.8	-4.4	2.1	/	/
CCOc1ccc(CCN2C(=O)C(=O)N([C@@H](CC(C)C)CN3CCC[C@H]3CN3C(=O)C(=O)NC[C@@H]3CC(C)C)C[C@@H]2Cc2ccc(O)cc2)cc1	7.9	-3.5	-5.1	22.2*	2.2	15.6*	3.9	5.4
CCn1cc(/C=C(\NC(=O)c2ccccc2OC)C(=O)NCCN2CCOCC2)c2ccccc21	1.6	-3.3	-3.5	-1.3	-4.1	15.6*	3.9	1.2
COc1cccc(CC(=O)Nc2ccc(S(=O)(=O)N3CCCCC3)cc2)c1	-2.5	2.9	1.0	1.0	-0.7	13.3*	4.5	3.1
Cc1ccc(NC(=O)CN(C)C(=O)CCC(=O)c2cccs2)cc1	-2.6	-7.7	-4.3	9.7	-0.7	8.0	/	/
CC(Oc1ccccc1Cl)C(=O)/C=C/N(C)C (stereo not given)	-13.4	-4.9	0.8	-3.9	-2.9	17.5*	7.3	2.9
COc1cc(/C=N/NC(=O)c2ccncc2)ccc1OC(C)=O	-0.6	13.2	-0.2	-2.8	1.2	-4.1	/	/
Cn1c(SCC(=O)c2c(N)n(C)c(=O)n(C)c2=O)nnc1-c1ccccc1F	-6.5	-7.5	-1.0	1.7	-0.2	32.1*	-3.2	0.2
O=C(OCC#CCSc1nnc(-c2cccc3ccccc23)o1)C1CCCC1	/	/	/	-1.2	5.5	-5.7	/	/
Cc1noc(C)c1C(C)C1=CCCCC1 (stereo not given)	/	/	/	-0.9	1.1	-11.0	/	/
COc1cccc(C(=O)NC2CC3CCCC(C2)N3CC(=O)Nc2ccccc2)c1 (stereo not given)	4.8	8.7	0.0	20.6	3.0	13.2*	12.1	4.6
CCCCNS(=O)(=O)/C=C/c1ccc(OC)cc1CNC(=O)OC(C)(C)C	/	/	/	1.3	-1.8	6.4	/	/
CC(C)NC(=O)C1CC(=O)N(CCc2ccc(F)cc2)C1 (stereo not given)	-6.7	-0.4	11.6	4.3	4.9	-0.1	/	/
Cc1c(Br)c(=O)oc2c(Br)c(O)ccc12	0.2	0.8	2.0	3.4	2.7	1.9	/	/
CS(=O)(=O)Cc1cc(N2CCCC2)nc(-c2ccccc2)n1	-6.4	5.0	7.5	-1.4	-0.3	20.5*	6.3	3.2
SMILES	ARFGAP1 inh	ASAP1 inh	TCR CD3 inh	UHRF1 binding	LEDGF integ inh	MBD2 DNA inh	UHRF1 ctr MBD2	MBD2 DBD conf
COc1ccc(OC)c(/C(O)=C/C(=O)C(=O)Nc2ccccc2OC)c1	-5.4	0.8	1.7	19.0	-0.5	14.7*	5.6	0.3
Cc1ccc(OCC(=O)NNC(=O)C2CCCO2)c(C)c1 (stereo not given)	-5.0	-5.4	-5.7	2.5	-0.6	18.4*	8.2	1.4
COc1ccc(OC)c(Nc2nc(NCCO)c3ccccc3n2)c1	-10.4	10.0	2.0	10.7	0.8	-6.3	/	/
O=C(NCc1ccccn1)c1c(-c2ccccc2)sc2ccccc12	-14.4	5.8	2.5	22.3*	-2.7	16.0*	9.8	7.3
C#CCOCCOCCOCCNc1nc(N2CCN(C(=O)[C@H](CCCCN)n3cc([C@@H](N)C(C)CC)nn3)CC2)nc(N2CCN(C(=O)[C@H](CCCCN)n3cc([C@@H](N)C(C)CC)nn3)CC2)n1 (stereo not given in full)	/	/	/	16.4	1.7	15.7*	5.6	3.0
COc1ccc(C(=O)OCC(=O)c2c[nH]c3ccccc23)cc1OC	11.1	0.5	-2.4	21.8*	0.1	14.0*	5.4	1.6
CCNC(=O)C1(C)CCN(Cc2ccc(OC(F)(F)F)cc2)C1 (stereo not given)	8.8	3.4	-0.6	0.7	0.1	29.1*	11.1	6.3
Cc1cc(O)cc(=O)n1Cc1ccccc1	8.9	-2.8	-0.5	-0.9	0.6	-2.5	/	/
Cc1occc1C(=O)N/N=C/C1=C(N2CCOCC2)C(=C/c2ccc(Cl)cc2Cl)/CC1	4.0	0.2	9.5	-1.4	3.3	-1.1	/	/
CCC(c1ccc(OC)cc1)c1cn(C)c2ccccc12 (stereo not given)	/	/	/	1.9	-3.8	-1.4	/	/
O=C(Nc1nc2ncccn2c1-c1ccc(C(F)(F)F)cc1)c1ccccc1	/	/	/	2.0	1.6	0.1	/	/
COC(=O)c1ccc(C(=O)OC)c(NC(=S)N2CCCC(CO)C2)c1 (stereo not given)	-8.2	-9.2	4.4	1.4	-0.1	24.2*	1.3	3.9
C/C(=N/NC(=O)Cc1cccs1)c1cccc([N+](=O)[O-])c1	/	/	/	-1.5	3.0	-5.8	/	/
Cn1cc(C[C@H](NC(=O)OC(C)(C)C)C(=O)N[C@@H](CO)Cc2ccccc2)c2ccccc21	3.7	1.9	13.0	2.0	1.2	26.4*	7.0	1.8
COc1ccc(-c2cc(-c3ccccc3)c(C#N)c(=S)[nH]2)cc1	12.9	-17.9	-5.4	2.2	-5.3	21.1*	6.9	3.5
CC(=O)Oc1ccc(C(=O)Nc2ccc(C3(C#N)CCCC3)cc2)cc1	15.9	2.0	3.4	0.5	2.7	-3.2	/	/
